Source: article PMC11390321 (Cancer chemotherapy and pharmacology, 2024)
Where two headings read alike, the source gives them in different places.

What was measured:
[1] = type: in vivo, BALB/c mice; settings: for clearance: CL
[2] = clinical; cited from earlier work
[3] = system: breast cancer resistance protein (Bcrp/Abcg2); settings: on the BBB; cited from earlier work
[4] = Plasma protein binding by rapid equilibrium dialysis; type: in vitro ADME; settings: BALB/c, mouse
Method in brief: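 Rapid equilibrium dialysis: freshly spiked BALB/c mouse plasma against PBS, 37 °C for 24 h. Test compound at 300–100,000 ng/mL with <0.1% final organic solvent, triplicate. Fraction unbound in plasma determined from chamber concentrations.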

[5] = clinical; cited from earlier work; remark: listed apart in the source
[6] = BALB/c, mouse, bone marrow, iv, 20 mg/kg
[7] = BALB/c, mouse, brain, iv, 20 mg/kg
[8] = BALB/c, mouse, draining lymph node, iv, 20 mg/kg
[9] = BALB/c, mouse, esophagus, iv, 20 mg/kg
[10] = BALB/c, mouse, fat, iv, 20 mg/kg
[11] = BALB/c, mouse, heart, iv, 20 mg/kg
[12] = BALB/c, mouse, kidney, iv, 20 mg/kg
[13] = BALB/c, mouse, liver, iv, 20 mg/kg
[14] = BALB/c, mouse, lung, iv, 20 mg/kg
[15] = BALB/c, mouse, non-draining lymph node, iv, 20 mg/kg
[16] = BALB/c, mouse, plasma, iv, 20 mg/kg
[17] = BALB/c, mouse, red blood cells (RBC), iv, 20 mg/kg
[18] = BALB/c, mouse, skeletal muscle, iv, 20 mg/kg
[19] = BALB/c, mouse, small intestine, iv, 20 mg/kg
[20] = BALB/c, mouse, spinal cord, iv, 20 mg/kg
[21] = BALB/c, mouse, spleen, iv, 20 mg/kg
[22] = BALB/c, mouse, thymus, iv, 20 mg/kg
[23] = BALB/c, mouse, tumor (CT26), iv, 20 mg/kg
[24] = plasma, 20 mg/kg IV-ext, tumor-bearing mice
[25] = unchanged drug, 20 mg/kg IV-ext, tumor-bearing mice

Question: For `CNCc1ccc(-c2cc(-c3nc(-c4ccc(S(=O)(=O)C(C)C)cc4)cnc3N)on2)cc1` [berzosertib], which AUC(0-inf) [1, 6] is on record?
Answer: 1110 µg·h/mL

Question: And the Cmax [1, 6]?
Answer: 164 µg/mL

Question: And the Kp [1, 6]?
Answer: 74.5

Question: What about the Tmax [1, 6] of the same compound?
Answer: 60 min

Question: What about the AUC(0-t) ([1]; BALB/c, mouse, bone marrow, iv, 20 mg/kg, AUC0-t, 20 mg/kg IV, 0–1440 min) of the same compound?
Answer: 1060 µg·h/mL

Question: What about the AUC(0-inf) [1, 7] of the same compound?
Answer: 4.52 µg·h/mL

Question: What about the Cmax [1, 7] of the same compound?
Answer: 0.627 µg/mL

Question: And the Kp [1, 7]?
Answer: 0.297

Question: What about the Tmax [1, 7] of the same compound?
Answer: 15 min

Question: What about the AUC(0-t) ([1]; BALB/c, mouse, brain, iv, 20 mg/kg, AUC0-t, 20 mg/kg IV, 0–1440 min) of the same compound?
Answer: 4.23 µg·h/mL

Question: And the AUC(0-inf) [1, 8]?
Answer: 87 µg·h/mL

Question: What about the Cmax [1, 8] of the same compound?
Answer: 12.9 µg/mL

Question: And the Kp [1, 8]?
Answer: 5.7

Question: What about the Tmax [1, 8] of the same compound?
Answer: 60 min

Question: And the AUC(0-t) ([1]; BALB/c, mouse, draining lymph node, iv, 20 mg/kg, AUC0-t, 20 mg/kg IV, 0–1440 min)?
Answer: 80.3 µg·h/mL

Question: And the AUC(0-inf) [1, 9]?
Answer: 46.7 µg·h/mL

Question: What about the Cmax [1, 9] of the same compound?
Answer: 12.1 µg/mL

Question: And the Kp [1, 9]?
Answer: 3.07

Question: And the Tmax [1, 9]?
Answer: 30 min

Question: What about the AUC(0-t) ([1]; BALB/c, mouse, esophagus, iv, 20 mg/kg, AUC0-t, 20 mg/kg IV, 0–1440 min) of the same compound?
Answer: 43.6 µg·h/mL

Question: And the AUC(0-inf) [1, 10]?
Answer: 25.2 µg·h/mL

Question: And the Cmax [1, 10]?
Answer: 4.28 µg/mL

Question: And the Kp [1, 10]?
Answer: 1.59

Question: And the Tmax [1, 10]?
Answer: 5 min

Question: What about the AUC(0-t) ([1]; BALB/c, mouse, fat, iv, 20 mg/kg, AUC0-t, 20 mg/kg IV, 0–1440 min) of the same compound?
Answer: 22.6 µg·h/mL

Question: And the AUC(0-inf) [1, 11]?
Answer: 86.5 µg·h/mL

Question: What about the Cmax [1, 11] of the same compound?
Answer: 31.6 µg/mL

Question: What about the Kp [1, 11] of the same compound?
Answer: 5.64

Question: What about the Tmax [1, 11] of the same compound?
Answer: 5 min

Question: And the AUC(0-t) ([1]; BALB/c, mouse, heart, iv, 20 mg/kg, AUC0-t, 20 mg/kg IV, 0–1440 min)?
Answer: 81.2 µg·h/mL

Question: And the AUC(0-inf) [1, 12]?
Answer: 873 µg·h/mL

Question: What about the Cmax [1, 12] of the same compound?
Answer: 117 µg/mL

Question: And the Kp [1, 12]?
Answer: 57.7

Question: And the Tmax [1, 12]?
Answer: 5 min

Question: And the AUC(0-t) ([1]; BALB/c, mouse, kidney, iv, 20 mg/kg, AUC0-t, 20 mg/kg IV, 0–1440 min)?
Answer: 821 µg·h/mL

Question: What about the AUC(0-inf) [1, 13] of the same compound?
Answer: 387 µg·h/mL

Question: What about the Cmax [1, 13] of the same compound?
Answer: 79.8 µg/mL

Question: What about the Kp [1, 13] of the same compound?
Answer: 25.5

Question: And the Tmax [1, 13]?
Answer: 5 min

Question: What about the AUC(0-t) ([1]; BALB/c, mouse, liver, iv, 20 mg/kg, AUC0-t, 20 mg/kg IV, 0–1440 min) of the same compound?
Answer: 363 µg·h/mL

Question: What about the AUC(0-inf) [1, 14] of the same compound?
Answer: 216 µg·h/mL

Question: What about the Cmax [1, 14] of the same compound?
Answer: 45.2 µg/mL

Question: And the Kp [1, 14]?
Answer: 13.9

Question: And the Tmax [1, 14]?
Answer: 5 min

Question: What about the AUC(0-t) ([1]; BALB/c, mouse, lung, iv, 20 mg/kg, AUC0-t, 20 mg/kg IV, 0–1440 min) of the same compound?
Answer: 198 µg·h/mL

Question: What about the AUC(0-inf) [1, 15] of the same compound?
Answer: 116 µg·h/mL

Question: What about the Cmax [1, 15] of the same compound?
Answer: 20.7 µg/mL

Question: And the Kp [1, 15]?
Answer: 7.79

Question: And the Tmax [1, 15]?
Answer: 30 min

Question: And the AUC(0-t) ([1]; BALB/c, mouse, non-draining lymph node, iv, 20 mg/kg, AUC0-t, 20 mg/kg IV, 0–1440 min)?
Answer: 111 µg·h/mL

Question: And the AUC(0-inf) [1, 16]?
Answer: 15.1 µg·h/mL

Question: What about the Cmax [1, 16] of the same compound?
Answer: 13.3 µg/mL

Question: What about the Kp [1, 16] of the same compound?
Answer: 1

Question: And the Tmax [1, 16]?
Answer: 5 min

Question: What about the Vd [1, 16] of the same compound?
Answer: 11.7 L/kg

Question: And the half-life [1, 16]?
Answer: 367 min

Question: And the AUC(0-t) ([1]; BALB/c, mouse, plasma, iv, 20 mg/kg, AUC0-t, 20 mg/kg IV-ext, tumor-bearing mice)?
Answer: 14.2 µg·h/mL

Question: What about the AUC(0-t) ([1]; BALB/c, mouse, plasma, iv, 20 mg/kg, AUC0-t, 20 mg/kg IV, 0–1440 min) of the same compound?
Answer: 14.2 µg·h/mL

Question: And the AUC(0-t) ([1]; BALB/c, mouse, plasma, iv, 20 mg/kg, AUC0–360, plasma, 20 mg/kg IV-ext, tumor-bearing mice)?
Answer: 9.85 µg·h/mL

Question: What about the clearance ([1]; BALB/c, mouse, plasma, iv, 20 mg/kg, calculated using AUC0-∞, 20 mg/kg IV-ext, tumor-bearing mice) of the same compound?
Answer: 1.33 L/h/kg

Question: What about the clearance ([1]; BALB/c, mouse, plasma, iv, 20 mg/kg, calculated using AUC0–360, 20 mg/kg IV-ext, tumor-bearing mice) of the same compound?
Answer: 2.03 L/h/kg

Question: And the AUC(0-inf) [1, 17]?
Answer: 5.87 µg·h/mL

Question: What about the Cmax [1, 17] of the same compound?
Answer: 1.69 µg/mL

Question: What about the Kp [1, 17] of the same compound?
Answer: 0.389

Question: What about the Tmax [1, 17] of the same compound?
Answer: 5 min

Question: What about the AUC(0-t) ([1]; BALB/c, mouse, red blood cells (RBC), iv, 20 mg/kg, AUC0-t, RBC, 20 mg/kg IV, 0–1440 min) of the same compound?
Answer: 5.53 µg·h/mL

Question: And the AUC(0-inf) [1, 18]?
Answer: 41.7 µg·h/mL

Question: And the Cmax [1, 18]?
Answer: 9.95 µg/mL

Question: And the Kp [1, 18]?
Answer: 2.77

Question: And the Tmax [1, 18]?
Answer: 15 min

Question: And the AUC(0-t) ([1]; BALB/c, mouse, skeletal muscle, iv, 20 mg/kg, AUC0-t, Sk. Muscle, 20 mg/kg IV, 0–1440 min)?
Answer: 39.4 µg·h/mL

Question: What about the AUC(0-inf) [1, 19] of the same compound?
Answer: 209 µg·h/mL

Question: What about the Cmax [1, 19] of the same compound?
Answer: 31.3 µg/mL

Question: What about the Kp [1, 19] of the same compound?
Answer: 12.7

Question: And the Tmax [1, 19]?
Answer: 15 min

Question: What about the AUC(0-t) ([1]; BALB/c, mouse, small intestine, iv, 20 mg/kg, AUC0-t, 20 mg/kg IV, 0–1440 min) of the same compound?
Answer: 181 µg·h/mL

Question: What about the AUC(0-inf) [1, 20] of the same compound?
Answer: 2.15 µg·h/mL

Question: And the Cmax [1, 20]?
Answer: 0.307 µg/mL

Question: And the Kp [1, 20]?
Answer: 0.14

Question: And the Tmax [1, 20]?
Answer: 15 min

Question: And the AUC(0-t) ([1]; BALB/c, mouse, spinal cord, iv, 20 mg/kg, AUC0-t, 20 mg/kg IV, 0–1440 min)?
Answer: 2 µg·h/mL

Question: And the AUC(0-inf) [1, 21]?
Answer: 306 µg·h/mL

Question: And the Cmax [1, 21]?
Answer: 39 µg/mL

Question: What about the Kp [1, 21] of the same compound?
Answer: 20.6

Question: And the Tmax [1, 21]?
Answer: 120 min

Question: And the AUC(0-t) ([1]; BALB/c, mouse, spleen, iv, 20 mg/kg, AUC0-t, 20 mg/kg IV, 0–1440 min)?
Answer: 293 µg·h/mL

Question: What about the AUC(0-inf) [1, 22] of the same compound?
Answer: 92.9 µg·h/mL

Question: What about the Cmax [1, 22] of the same compound?
Answer: 13.5 µg/mL

Question: What about the Kp [1, 22] of the same compound?
Answer: 5.94

Question: And the Tmax [1, 22]?
Answer: 30 min

Question: And the AUC(0-t) ([1]; BALB/c, mouse, thymus, iv, 20 mg/kg, AUC0-t, 20 mg/kg IV, 0–1440 min)?
Answer: 84.5 µg·h/mL

Question: And the Kp ([1]; BALB/c, mouse, tumor (CT26), intravenous, 20 mg/kg)?
Answer: 8.68

Question: What about the AUC(0-inf) [1, 23] of the same compound?
Answer: 140 µg·h/mL

Question: And the Cmax [1, 23]?
Answer: 13.1 µg/mL

Question: And the Tmax [1, 23]?
Answer: 60 min

Question: What about the AUC(0-t) ([1]; BALB/c, mouse, tumor (CT26), iv, 20 mg/kg, AUC0-t, 20 mg/kg IV, 0–1440 min) of the same compound?
Answer: 124 µg·h/mL

Question: What about the Cmax ([1]; Plasma, 20 mg/kg IV, observed, mean (SD)) of the same compound?
Answer: 13.3 (4.91) μg/mL

Question: And the “AUC0-∞” value ([1]; plasma, 20 mg/kg IV)?
Answer: 906 µg·min/mL

Question: What about the Tmax ([1]; plasma, 20 mg/kg IV) of the same compound?
Answer: 5 min

Question: What about the AUC0-t/dose [1, 24] of the same compound?
Answer: 42.7

Question: What about the “AUC0-∞ /dose” value [1, 24] of the same compound?
Answer: 45.3

Question: And the “AUC0–360/dose” value [1, 24]?
Answer: 29.6

Question: And the AUCextrap [1, 24]?
Answer: 5.75%

Question: What about the Tlast [1, 24] of the same compound?
Answer: 1440 min

Question: And the “0–24 h feces” value [1, 25]?
Answer: 4.13 % dose

Question: And the “0–24 h urine” value [1, 25]?
Answer: 48.4 % dose

Question: What about the clinically associated toxicities [2] of the same compound?
Answer: bone marrow toxicities including neutropenia, thrombocytopenia, leukocytopenia, lymphocytopenia, and anemia

Question: And the efflux transporter substrate [3]?
Answer: substrate

Question: What about the fraction unbound at 24 h, 300 ng/mL [4] of the same compound?
Answer: 0.028

Question: And the fraction unbound at 24 h, 100000 ng/mL [4]?
Answer: 0.0427

Question: And the “dose up to which plasma PK is dose-proportionate” value [5]?
Answer: up to 240 mg/m^2
